Results: ChEMBL document CHEMBL1122079, “Tryptophan analogues. 1. Synthesis and antihypertensive activity of positional isomers” (1982)

Tests used:
Felis catus [1] = assay: Change in blood pressure in normotensive anesthetized cat.; type: functional
Outline: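 Normotensive cats of either sex (2-4 kg) anesthetized with α-chloralose (80 mg/kg iv). Trachea, femoral artery and jugular vein cannulated. Compound given iv at 10 mg/kg, with 1 mg/kg iv used in one case. Mean blood pressure recorded by pressure transducer before and 30 min after dosing, reported as decrease in mmHg.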

Rattus norvegicus [2] = assay: Antihypertensive activity in renal hypertensive rats 6 hr after oral administration (10 mg/Kg); type: functional
Outline: (§1)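 Renal hypertensive rats (5 or 10 per group), 10 mg/kg given orally. Systolic pressure measured indirectly by tail occluding cuff with pulse sensor, once before dosing as control and again at 1, 2, 4, 6 and 8 h. Values are changes in mean systolic pressure from control (mmHg). Significance of control vs posttreatment assessed by Wilcoxon's signed rank test (p < 0.05).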

Rattus norvegicus [3] = assay: Antihypertensive activity in renal hypertensive rats 8 hr after oral administration (10 mg/Kg); type: functional; outline: as §1
Rattus norvegicus [4] = assay: Antihypertensive activity in renal hypertensive rats 1 hr after oral administration (10 mg/Kg); type: functional; outline: as §1
Rattus norvegicus [5] = assay: Antihypertensive activity in renal hypertensive rats 2 hr after oral administration (10 mg/Kg); type: functional; outline: as §1
Rattus norvegicus [6] = assay: Antihypertensive activity in renal hypertensive rats 4 hr after oral administration (10 mg/Kg); type: functional; outline: as §1
Felis catus [7] = assay: Control blood pressure in normotensive anesthetized cat at dose 10 mg/Kg iv

Compound	BP (Felis catus [1]) [mmHg]	BP (Rattus norvegicus [2]) [mmHg]	BP (Rattus norvegicus [3]) [mmHg]	BP (Rattus norvegicus [4]) [mmHg]	BP (Rattus norvegicus [5]) [mmHg]	BP (Rattus norvegicus [6]) [mmHg]	control BP (Felis catus [7]) [mmHg]
CCOC(=O)CC(CNC(C)=O)c1c[nH]c2ccccc12 (centres undefined)	-21	-6	-2	-8	-11	-7	169
COC(=O)C(CN)c1c[nH]c2ccc(Cl)cc12.Cl (centres undefined)	-61	2	5	-8	-5	0	160
NCC(CC(=O)O)c1c[nH]c2ccccc12 (centres undefined)	-11	-14	1	-11	-3	-3	152
NCC(C(=O)O)c1c[nH]c2ccc(F)cc12 (centres undefined)	-25	-15	0	-19	-26	-27	180
COC(=O)C(CN(C)C)c1c[nH]c2ccc(OC)cc12.O=C(O)C(=O)O (centres undefined)	-35	14	13	-9	-2	1	167
COC(=O)C(CN(C)C)c1c[nH]c2ccccc12 (centres undefined)	-35	11	1	-2	0	2	145
CCOC(=O)NCC(c1nnn[nH]1)c1c[nH]c2ccc(OC)cc12 (centres undefined)	5	2	0	-2	2	0	160
COC(=O)C(CN)c1c[nH]c2ccc(Br)cc12.Cl (centres undefined)	-35	8	7	-6	-10	6	125
N[C@@H](Cc1c[nH]c2ccccc12)C(=O)O [TRYPTOPHAN]	-22	-4	0	-12	-9	-15	165
COc1ccc2[nH]cc(C(CN)C(=O)O)c2c1 (centres undefined)	-5	-6	-2	-1	-10	2	142
CCOC(=O)C(CNC(C)=O)c1cn(C(=O)OCC)c2cc(Cl)ccc12 (centres undefined)	-2	-7	-3	-18	-12	-12	165
COC(=O)C(N)Cc1c[nH]c2ccc(OC)cc12 (centres undefined)	-12	4	-1	-7	4	-8	136
CCOC(=O)C(CNC(C)=O)c1cn(C(=O)OCC)c2cccc(Cl)c12 (centres undefined)	11	0	2	-8	-1	3	183
COC(=O)C(c1c[nH]c2ccc(OC)cc12)C(C)N (centres undefined)		3	2	-6	-3	-3	
COc1ccc2[nH]cc(C(CN)c3nnn[nH]3)c2c1 (centres undefined)	-4	3	13	-2	5	-2	167
COC(=O)C(CN)c1c[nH]c2ccc(OC)cc12.Cl (centres undefined) [INDORENATE HYDROCHLORIDE]	-82	-10	2	-85	-71	-38	162
COC(=O)C(CN)c1c[nH]c2cc(Cl)ccc12.Cl (centres undefined)	-7	-15	-7	-14	-23	-17	140
COC(=O)CC(CN)c1c[nH]c2ccccc12 (centres undefined)	-4	-7	-1	-1	-11	2	184
CCCOc1ccc2[nH]cc(C(CN)C(=O)OC)c2c1.Cl (centres undefined)		9	5	-6	6	8	150
COC(=O)C(CN)c1c[nH]c2ccc(F)cc12.Cl (centres undefined)	-30	-4	1	-28	-18	-9	133
CCCCCOC(=O)C(CN)c1c[nH]c2ccc(OC)cc12.Cl (centres undefined)	2	-11	-4	-7	-11	-3	148
NCC(C(=O)O)c1c[nH]c2cc(Cl)ccc12 (centres undefined)	-2	-14	-9	-4	-5	-6	179
COC(=O)C(CN)c1c[nH]c2cc(OC)c(OC)cc12.Cl (centres undefined)	-16	-7	-2	-15	-2	-4	160
CCOC(=O)C(CN)c1c[nH]c2ccc(OC)cc12.Cl (centres undefined)	0	-2	-3	-5	-4	4	160
COC(=O)C(CN)c1c(C)[nH]c2ccc(OC)cc12.Cl (centres undefined)	1	-8	-3	2	-2	-8	164
COC(=O)C(CN)c1cn(C)c2ccc(OC)cc12.Cl (centres undefined)	20	1	7	-5	-6	3	165
COc1ccc2[nH]cc(C(CN)CO)c2c1.O=C(O)C(=O)O (centres undefined)		-8	0	-13	-15	4	
